Reference: ChEMBL document CHEMBL4020725, “Design and synthesis of novel xanthine derivatives as potent and selective A2B adenosine receptor antagonists for the treatment of chronic inflammatory airway diseases” (Eur J Med Chem, 2017)
In brackets after ≈: the same amount, converted by molar mass. Activity calls are given as the source filed them. The rule behind the calls is not given here.

Key:
[1] = Aqueous solubility of the compound at pH 7.4; type: physicochemical
In short: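 Aqueous solubility measured at pH 7.4.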

[2] = molecular target: T1, Adenosine receptor A1 (Homo sapiens) (UniProt P30542); test: Displacement of [3H]-DPCPX from human adenosine A1 receptor expressed in HEK293 cell membranes at 0.1 uM after 90 mins relative to control
T1 sequence (whole entry): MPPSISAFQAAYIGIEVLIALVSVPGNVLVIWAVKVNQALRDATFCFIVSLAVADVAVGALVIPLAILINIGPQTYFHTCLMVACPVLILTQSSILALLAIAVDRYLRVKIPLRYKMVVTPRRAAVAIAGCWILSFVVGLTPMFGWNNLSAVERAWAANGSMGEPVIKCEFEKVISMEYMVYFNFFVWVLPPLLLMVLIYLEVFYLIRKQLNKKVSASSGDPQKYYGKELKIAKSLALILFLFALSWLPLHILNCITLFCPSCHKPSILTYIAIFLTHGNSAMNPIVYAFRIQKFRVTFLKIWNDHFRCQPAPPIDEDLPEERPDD
In short: (§1)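 Membranes from HEK-293 cells stably transfected with human A1, A2A or A3 receptor, pretreated with 1 U/ml ADA. Membranes are incubated 90 min at room temperature with gentle agitation. Tracer and buffer per receptor: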

Adenosine receptor A2b [3] = molecular target: T2, Adenosine receptor A2b (Homo sapiens, UniProt P29275); test: Displacement of [3H]-MRS-1754 from human adenosine A2B receptor expressed in HEK293 cell membranes after 90 mins; settings: read-out: Ki
T2 sequence (P29275 whole entry): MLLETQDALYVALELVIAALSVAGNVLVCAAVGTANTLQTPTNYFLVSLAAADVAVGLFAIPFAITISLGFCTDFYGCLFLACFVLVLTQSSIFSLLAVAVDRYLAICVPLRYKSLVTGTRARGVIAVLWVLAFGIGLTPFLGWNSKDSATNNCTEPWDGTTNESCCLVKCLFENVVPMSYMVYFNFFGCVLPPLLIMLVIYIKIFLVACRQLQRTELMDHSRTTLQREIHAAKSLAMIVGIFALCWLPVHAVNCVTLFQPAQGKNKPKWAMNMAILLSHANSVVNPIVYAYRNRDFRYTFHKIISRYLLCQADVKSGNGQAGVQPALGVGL
In short: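 Membranes from HEK-293 cells stably expressing human A2B, ADA-treated, incubated with 1.6 nM [3H]-MRS-1754 in 50 mM Tris pH 6.5, 5 mM MgCl2, 1 mM EDTA, 1 U/ml ADA. Incubation 90 min at room temperature. Filtration; nonspecific binding with 100 µM NECA. Eight compound concentrations, each in triplicate; Ki derived by fitting.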

[4] = molecular target: Adenosine receptor A2a (Homo sapiens) (UniProt P29274); test: Displacement of [3H]-ZM241385 from human adenosine A2A receptor expressed in HEK293 cell membranes at 0.1 uM after 90 mins relative to control; in short: as §1
[5] = molecular target: T3, Adenosine receptor A3 (Homo sapiens) (UniProt P0DMS8); test: Displacement of [3H]-HEMADO from human adenosine A3 receptor expressed in HEK293 cell membranes at 1 uM after 90 mins relative to control; in short: as §1
T3 sequence (whole entry): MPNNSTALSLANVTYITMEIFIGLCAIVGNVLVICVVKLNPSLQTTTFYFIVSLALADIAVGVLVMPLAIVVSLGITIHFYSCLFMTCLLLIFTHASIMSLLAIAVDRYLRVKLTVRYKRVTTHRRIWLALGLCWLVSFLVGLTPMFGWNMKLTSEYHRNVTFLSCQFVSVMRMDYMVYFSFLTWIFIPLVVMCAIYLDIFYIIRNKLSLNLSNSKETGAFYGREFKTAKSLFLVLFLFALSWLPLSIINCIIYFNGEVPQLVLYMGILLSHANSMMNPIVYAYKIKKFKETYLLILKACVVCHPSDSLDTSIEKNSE

Adenosine receptor A2b [6] = molecular target: T2, Adenosine receptor A2b; test: Antagonist activity at human adenosine A2B receptor expressed in HEK293 cells assessed as inhibition of NECA-induced increase in cAMP accumulation incubated for 15 mins followed by agonist treatment for 15 mins by HTRF assay; type: functional, cell-based
In short: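 HEK-293 cells overexpressing human A2B, 24 h cultures, are pretreated with 1 U/mL ADA for 90 min at 37°C. Cells are harvested and preincubated with increasing compound concentrations for 15 min at room temperature in DMEM with ADA.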

Adenosine receptor A2b [7] = molecular target: T2, Adenosine receptor A2b; test: Antagonist activity at human adenosine A2B receptor expressed in mouse NIH/3T3 cells assessed as inhibition of NECA-induced IL-6 release incubated for 15 mins followed by agonist treatment for 15 mins by HTRF assay; type: cell-based
[8] = Cmax in C57BL/6J mouse at 10 mg/kg, po; type: ADME, organism-based; parameters: dose 10 mg/kg, route oral; settings: in vivo
In short: (§2)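 Oral dosing at 10 mg/Kg in C57BL/6J mice. Vehicle is DMAC (10%), CrEL (10%), PEG300 (10%) in water, pH ~9, or, for one compound, DMSO (10%), CrEL (10%), PEG300 (10%) in water, pH ~7.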

[9] = AUC (0 to t) in C57BL/6J mouse at 10 mg/kg, po; type: ADME, organism-based; settings: in vivo; in short: as §2
[10] = Half life in C57BL/6J mouse at 10 mg/kg, po; type: ADME, organism-based; settings: in vivo; in short: as §2
[11] = Oral bioavailability in C57BL/6J mouse at 10 mg/kg; type: ADME, organism-based; settings: in vivo; in short: as §2
Liver [12] = test: Metabolic stability in mouse liver microsomes; type: ADME, microsome
Liver [13] = test: Metabolic stability in rat liver microsomes; type: ADME, microsome
Liver [14] = test: Metabolic stability in human liver microsomes; type: ADME, microsome
[15] = Inhibition of CYP450 (unknown origin); type: ADME, Homo sapiens
MDCK = test: Cytotoxicity against MDCK cells; type: cell-based; settings: Canis lupus familiaris
HepG2 = test: Cytotoxicity against human HepG2 cells; type: cell-based
[16] = molecular target: Voltage-gated inwardly rectifying potassium channel KCNH2 (Homo sapiens, UniProt Q12809); test: Inhibition of human ERG
Mus musculus [17] = test: Antiinflammatory activity in ovalbumin-induced allergic asthma mouse model assessed as reduction in total cell count in bronchoalveolar lavage fluid at 3 mg/kg administered ip bid; type: functional, organism-based
Mus musculus [18] = test: Antiinflammatory activity in […] allergic asthma mouse model assessed as inhibition of airway hyper-responsiveness at 3 mg/kg administered ip bid; type: functional, organism-based
P-gp = test: Substrate activity at P-gp (unknown origin) assessed as ratio of permeability from basolateral to apical side over apical to basolateral side; type: ADME; settings: human, not told

Adenosine receptor A2a (Homo sapiens), sequence (P29274 whole entry): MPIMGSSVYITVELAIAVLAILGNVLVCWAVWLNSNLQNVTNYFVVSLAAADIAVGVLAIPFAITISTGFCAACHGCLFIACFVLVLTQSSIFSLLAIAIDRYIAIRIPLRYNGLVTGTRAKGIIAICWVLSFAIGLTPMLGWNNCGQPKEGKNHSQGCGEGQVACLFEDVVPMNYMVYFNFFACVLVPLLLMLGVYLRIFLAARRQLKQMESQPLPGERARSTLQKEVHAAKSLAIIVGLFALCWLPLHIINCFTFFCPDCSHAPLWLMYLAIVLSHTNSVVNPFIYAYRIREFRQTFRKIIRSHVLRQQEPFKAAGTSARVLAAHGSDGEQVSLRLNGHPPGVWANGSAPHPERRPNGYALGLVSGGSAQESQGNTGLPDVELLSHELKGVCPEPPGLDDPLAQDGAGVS
Voltage-gated inwardly rectifying potassium channel KCNH2, sequence (Q12809 whole entry): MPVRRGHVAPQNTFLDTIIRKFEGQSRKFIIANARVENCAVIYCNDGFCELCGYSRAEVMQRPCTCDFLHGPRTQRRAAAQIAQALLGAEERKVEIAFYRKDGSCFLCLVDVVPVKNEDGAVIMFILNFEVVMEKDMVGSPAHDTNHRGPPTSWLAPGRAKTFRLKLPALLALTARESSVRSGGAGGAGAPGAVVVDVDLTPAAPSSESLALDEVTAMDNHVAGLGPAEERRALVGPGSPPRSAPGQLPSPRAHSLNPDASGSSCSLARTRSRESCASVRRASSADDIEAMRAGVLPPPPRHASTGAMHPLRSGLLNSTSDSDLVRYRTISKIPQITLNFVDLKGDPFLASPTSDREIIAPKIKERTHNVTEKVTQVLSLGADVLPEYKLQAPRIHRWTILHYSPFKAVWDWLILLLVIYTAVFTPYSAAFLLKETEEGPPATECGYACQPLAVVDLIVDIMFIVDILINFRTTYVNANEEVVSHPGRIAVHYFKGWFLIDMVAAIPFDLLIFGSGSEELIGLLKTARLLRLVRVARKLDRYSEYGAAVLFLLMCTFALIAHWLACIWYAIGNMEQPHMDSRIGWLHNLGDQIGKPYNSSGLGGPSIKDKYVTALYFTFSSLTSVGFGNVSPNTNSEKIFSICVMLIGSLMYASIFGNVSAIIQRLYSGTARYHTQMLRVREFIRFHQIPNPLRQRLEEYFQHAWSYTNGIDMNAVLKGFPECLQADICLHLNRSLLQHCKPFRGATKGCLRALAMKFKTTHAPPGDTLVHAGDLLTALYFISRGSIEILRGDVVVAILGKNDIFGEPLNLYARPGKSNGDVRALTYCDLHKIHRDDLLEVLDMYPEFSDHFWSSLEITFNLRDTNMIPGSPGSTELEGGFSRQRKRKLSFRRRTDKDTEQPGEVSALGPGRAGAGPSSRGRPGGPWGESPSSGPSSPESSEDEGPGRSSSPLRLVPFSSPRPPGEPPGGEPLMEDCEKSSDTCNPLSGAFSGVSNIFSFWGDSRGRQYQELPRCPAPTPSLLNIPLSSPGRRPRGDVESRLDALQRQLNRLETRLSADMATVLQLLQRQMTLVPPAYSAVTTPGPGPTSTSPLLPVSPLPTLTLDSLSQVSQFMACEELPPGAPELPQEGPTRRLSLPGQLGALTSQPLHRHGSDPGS

Question: With `CCCn1c(=O)c2[nH]c(-c3cnn(CC#Cc4cccc(OC(F)(F)F)c4)c3)nc2n(CCC)c1=O` as the compound, how does the solubility [1] read?
Answer: < 6 µM

Question: And the inhibition [2]?
Answer: 39%

Question: What about the Ki (Adenosine receptor A2b [3]) of the same compound?
Answer: 3.6 nM

Question: What about the inhibition [4] of the same compound?
Answer: 27%

Question: What about the inhibition [5] of the same compound?
Answer: 6%

Question: And the Ki (Adenosine receptor A2b [6])?
Answer: 8.8 nM

Question: And the IC50 (Adenosine receptor A2b [7])?
Answer: 90 nM

Question: And the Cmax [8]?
Answer: 6.6 µM

Question: What about the AUC(0-t) [9] of the same compound?
Answer: 67 µM·h

Question: What about the half-life [10] of the same compound?
Answer: 5 h

Question: What about the bioavailability [11] of the same compound?
Answer: 42%

Question: And the Stability (Liver [12])?
Answer: Stable

Question: What about the Stability (Liver [13]) of the same compound?
Answer: Stable

Question: What about the Stability (Liver [14]) of the same compound?
Answer: Stable

Question: With `CCCn1c(=O)c2[nH]c(-c3cnn(CC#Cc4cccc(OC(F)(F)F)c4)c3)nc2n(CC)c1=O` as the compound, how does the solubility [1] read?
Answer: 21 µM (≈ 10.2 µg/mL)

Question: What about the inhibition [2] of the same compound?
Answer: 17%

Question: What about the Ki (Adenosine receptor A2b [3]) of the same compound?
Answer: 13 nM

Question: And the inhibition [4]?
Answer: 37%

Question: And the inhibition [5]?
Answer: 0%

Question: And the Ki (Adenosine receptor A2b [6])?
Answer: 8 nM

Question: What about the IC50 (Adenosine receptor A2b [7]) of the same compound?
Answer: 107 nM

Question: And the Cmax [8]?
Answer: 13 µM

Question: And the AUC(0-t) [9]?
Answer: 60 µM·h

Question: What about the half-life [10] of the same compound?
Answer: 6.1 h

Question: And the bioavailability [11]?
Answer: 76%

Question: And the IC50 [15]?
Answer: > 10000 nM

Question: What about the IC50 (MDCK) of the same compound?
Answer: > 100000 nM

Question: What about the IC50 (HepG2) of the same compound?
Answer: > 100000 nM

Question: What about the IC50 [16] of the same compound?
Answer: > 25000 nM

Question: What about the Stability (Liver [12]) of the same compound?
Answer: Stable

Question: What about the Stability (Liver [13]) of the same compound?
Answer: Stable

Question: And the Stability (Liver [14])?
Answer: Stable

Question: What about the Activity (Mus musculus [17]) of the same compound?
Answer: Active

Question: What about the inhibition (Mus musculus [18]) of the same compound?
Answer: Active

Question: Which inhibition [2] does the source give for `CCCn1c(=O)c2[nH]c(-c3cnn(CC#Cc4ccc(F)cc4)c3)nc2n(CCC)c1=O` here?
Answer: 105%

Question: And the Ki (Adenosine receptor A2b [3])?
Answer: 5.9 nM

Question: What about the inhibition [4] of the same compound?
Answer: 66%

Question: And the inhibition [5]?
Answer: 19%

Question: With `CCCn1c(=O)[nH]c2nc(-c3cnn(CC#Cc4ccc(C(F)(F)F)cc4)c3)[nH]c2c1=O` as the compound, how does the inhibition [2] read?
Answer: 89%

Question: And the Ki (Adenosine receptor A2b [3])?
Answer: 1.3 nM

Question: And the inhibition [4]?
Answer: 39%

Question: And the inhibition [5]?
Answer: 15%

Question: With `CCCn1c(=O)c2[nH]c(-c3cnn(CC#Cc4cccc(C(=O)O)c4)c3)nc2n(CCC)c1=O` as the compound, how does the solubility [1] read?
Answer: 529 µM (≈ 244 µg/mL)

Question: And the inhibition [2]?
Answer: 20%

Question: And the Ki (Adenosine receptor A2b [3])?
Answer: 5.3 nM

Question: What about the inhibition [4] of the same compound?
Answer: 32%

Question: What about the inhibition [5] of the same compound?
Answer: 0%

Question: And the Ki (Adenosine receptor A2b [6])?
Answer: 1.8 nM

Question: And the IC50 (Adenosine receptor A2b [7])?
Answer: 2000 nM

Question: What about the Cmax [8] of the same compound?
Answer: 1.9 µM

Question: What about the AUC(0-t) [9] of the same compound?
Answer: 2.2 µM·h

Question: And the half-life [10]?
Answer: 1.8 h

Question: What about the bioavailability [11] of the same compound?
Answer: 10%

Question: And the Stability (Liver [12])?
Answer: Stable

Question: And the Stability (Liver [13])?
Answer: Stable

Question: What about the Stability (Liver [14]) of the same compound?
Answer: Stable

Question: What about the efflux ratio (P-gp) of the same compound?
Answer: 12
